Results on 14 compounds are retold here after PubChem BioAssay.

A short description of test [1]: inhibitors of TNFa-induced NFkB p65 translocation, primary screen, imaging, HUVEC, MLSMR starter and 10KST1 sets (AID 438;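 active = inhibition above 20% together with a positive visual image hit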;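 also: compound added about 3h40 before a 20 min TNFalpha stimulation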;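 as to inhibition: signal is the nuclear over cytoplasmic p65 intensity ratio per well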). The following applies: HUVEC TNFa-induced p65 nuclear translocation; cell count: measured here: nuclei count (cytotoxicity indicator), at 2.08 µM; inhibition: at 2 µM, stronger effect = higher value, 0% TNFa-plus-vehicle, 100% no-TNFa wells.
The nature of test [2]: reduction of polyQ htt aggregates in cells – imaging, exon1htt(103Q)mCFP cells, high-content imaging, primary screen (AID 483;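 active = visual image review flags a hit and inhibition of aggregation exceeds 20%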;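 also: compound exposure lasted 3 days before fixation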;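 as to nuclei count: percent of the per-plate median nuclei count of sample wells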). The note with it: exon1htt(103Q)mCFP cell line, aggregate imaging, at 2 µM; inhibition of aggregation: stronger effect = higher value; nuclei count: measured here: cell count, toxicity.
Test [3] can be described thus: endothelial E-selectin expression blockers – imaging, HUVEC, immunofluorescence, MLSMR starter and 10KST1 sets, primary screen (AID 487;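 active = visually confirmed hit in the image check and inhibition above 20%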;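 as to inhibition: signal is fraction of cell area covered by stained E-selectin grains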;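 as to nuclei count: 100% = median nuclei count of all wells on the same plate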). The following applies: HUVEC TNFalpha-induced E-selectin immunofluorescence imaging, at 2 µM; inhibition: stronger effect = higher value; nuclei count: measured here: cell number, toxicity.
Test [4] concerns the target Voltage-gated potassium channel subunit beta-2 (Rattus norvegicus) (UniProt P62483). The test is described as follows: inhibitors of rat Kvbeta2 reductase activity – biochemical, NADPH fluorescence, primary screen (AID 622;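 active = fluorescence slope higher than the sample average by over 3 SD, cut at about -0.22 in these data, passing the limit was not always enough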;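 also: slope of raw intensity against log time taken from 70 to 1610 s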). The following applies: recombinant KvBeta, 4-cyanobenzaldehyde reduction, at 10 µM, stronger effect = higher value.
The target is the same in test [5]. The test is described as follows: enhancers of rat Kvbeta2 NADPH turnover – biochemical, NADPH fluorescence, primary screen (AID 623;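 active = NADPH fluorescence slope more negative than the mean of all samples by about 3 SD, 99.7% confidence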;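 also: fluorescence intensity change per second fitted from 20 to 320 s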). The note with it: Recombinant KvBeta, NADPH fluorescence decrease slope, 10 min; at 10 µM; stronger effect = lower value.
Test [6] deals with Muscarinic acetylcholine receptor M4 (Homo sapiens) (UniProt P08173). The test is described as follows: M4-linked GIRK flux change, two-sided – cell-based, HEK293 M4/GIRK, thallium flux, BTC-AM, M4 allosteric agonist project, primary screen (AID 625).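 Also: thallium influx through GIRK channels coupled to M4 in HEK293 cells with BTC-AM dye.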 The following applies: at 10 µM, actives lie on both sides. In short, it runs like this:
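assay system = HEK293 cells with M4 receptor and GIRK channels | medium = pH 7.3 thallium assay buffer | doses = 10 µM final, single point | timing = cells overnight at 37 °C, BTC-AM loading 1 h, reads 2 min total | signal = BTC-AM fluorescence, 1 Hz kinetic reads | read-out = post-addition slope, 15–24 s, of baseline-normalized fluorescence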

The nature of test [7]: blockers of RIG-like receptor reporter activation – cell-based, Sendai virus stimulus, luciferase, 10K MLSCN set, TLR/RLR signaling modifier project, primary screen (AID 602276;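 active = inhibition at or above 50% at 10 µM; inactive = inhibition below 50%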;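 also: firefly luciferase from ISG56 promoter only with Renilla not read in this screen; 0% = Sendai virus plus DMSO and 100% = medium plus DMSO without virus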). The note with it: HEK293 RL24 IRF3 luciferase reporter, at 10 µM, stronger effect = higher value. In general terms: A reporter such as luciferase makes a cellular process visible.
Test [8] is described as follows: TLR3 IRF3 reporter activation blockers – cell-based, poly I:C stimulus, luciferase, 10K MLSCN set, primary screen (AID 602277;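 active = inhibition of the reporter signal at or above 50%; inactive = inhibition below 50%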). The note with it: HEK293-TLR3 RL24 IRF3 luciferase reporter, at 10 µM, stronger effect = higher value.

The structures appear in SMILES notation. The source made the active and inactive calls.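 The calls were made as follows, unless noted: active = fluorescence slope after compound addition differing from the mean of all tested samples at 99.7% confidence, mostly higher but some lower; inactive = the rest.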

Chain of Muscarinic acetylcholine receptor M4 (Homo sapiens) (P08173 whole entry, looked up): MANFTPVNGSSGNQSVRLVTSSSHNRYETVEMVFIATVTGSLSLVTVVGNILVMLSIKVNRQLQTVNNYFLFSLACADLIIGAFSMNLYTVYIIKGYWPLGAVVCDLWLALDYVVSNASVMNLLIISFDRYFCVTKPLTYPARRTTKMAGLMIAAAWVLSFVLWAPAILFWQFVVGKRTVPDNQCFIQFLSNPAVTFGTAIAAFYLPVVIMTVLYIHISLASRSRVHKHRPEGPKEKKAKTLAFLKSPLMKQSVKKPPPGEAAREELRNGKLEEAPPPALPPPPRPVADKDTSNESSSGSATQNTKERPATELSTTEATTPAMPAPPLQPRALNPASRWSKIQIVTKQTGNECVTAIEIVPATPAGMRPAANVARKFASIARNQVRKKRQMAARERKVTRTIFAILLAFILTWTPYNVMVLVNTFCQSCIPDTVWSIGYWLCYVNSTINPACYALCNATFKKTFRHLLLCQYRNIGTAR
Chain of Voltage-gated potassium channel subunit beta-2 (Rattus norvegicus) (P62483 whole entry, looked up): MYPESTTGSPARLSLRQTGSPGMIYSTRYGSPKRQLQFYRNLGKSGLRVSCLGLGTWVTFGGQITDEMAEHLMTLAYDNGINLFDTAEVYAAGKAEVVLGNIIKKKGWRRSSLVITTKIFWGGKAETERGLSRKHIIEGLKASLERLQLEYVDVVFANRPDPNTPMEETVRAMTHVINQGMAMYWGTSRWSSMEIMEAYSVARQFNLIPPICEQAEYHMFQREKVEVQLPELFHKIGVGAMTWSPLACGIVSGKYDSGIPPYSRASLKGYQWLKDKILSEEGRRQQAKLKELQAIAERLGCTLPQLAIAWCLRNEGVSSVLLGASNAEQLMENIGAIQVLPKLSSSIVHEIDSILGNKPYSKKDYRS

As usually defined, the inhibition is the change of the read-out against control, counted positive when it falls. With `Brc1ccc(-c2cn3cccnc3n2)cc1`, in test [1], the cell count was found to be 514. Also, the inhibition was 3.4% (inactive) in test [1], -4.5% (inactive) in test [3], -47.6% (inactive) in test [7] and -89.9% (inactive) in test [8]. The inhibition of aggregation in test [2] was -8.8% (inactive). Further, the results for the nuclei count in test [2] and in test [3] were 121% and 110%, respectively. For the same compound, the fluorescence slope in test [4] is -0.138 (active); in test [6] it was 0.00424 (inactive). In test [5], the NADPH fluorescence slope was 7.5e-06 (inactive).
In the case of `CCCCCCC(=O)c1c(C)[nH]c(C(=O)OCC)c1C`, in test [1], the cell count worked out at 310. Also, the inhibition in test [1] is -4.2% (inactive); in test [3], -54.5% (inactive); in test [7] it was -13.2% (inactive); in test [8] it was -55.3% (inactive). Also, in test [2], the inhibition of aggregation was 14.4% (inactive). The nuclei count in test [2] came out at 59.6%; in test [3], 102%. In addition, the fluorescence slope is -0.517 (inactive) in test [4] and 0.00442 (inactive) in test [6]. The NADPH fluorescence slope in test [5] is -2.8e-05 (inactive).
As to `COc1ccc(-c2noc(CCC(=O)NCCCN3CCC(Cc4ccccc4)CC3)n2)cc1`, the cell count in test [1] is 335. In addition, the inhibition in test [1] is 7.8% (inactive); in test [3], -46.3% (inactive); in test [7] it was 3.44% (inactive); in test [8] it was -1.77% (inactive). Moreover, the inhibition of aggregation in test [2] is 2% (inactive). The nuclei count was found to be 94% in test [2] and 108% in test [3]. In addition, the fluorescence slope in test [4] was -0.547 (inactive); in test [6], 0.00434 (inactive). For the same compound, the NADPH fluorescence slope in test [5] was -2.4e-05 (inactive).
Consider `CCc1c(C)nc(N)n2c(SCC(=O)N3CCCc4ccccc43)nnc12`, for which the cell count in test [1] amounted to 503. In addition, the inhibition in test [1] is 14.6% (inactive); in test [3] it was -251% (inactive); in test [7], 20.9% (inactive); in test [8] it was 31.4% (inactive). Further, the inhibition of aggregation in test [2] is -13.3% (inactive). Also, the values for the nuclei count in test [2] and in test [3] were 123% and 147%, respectively. The fluorescence slope was -0.454 (inactive) in test [4] and 0.00455 (inactive) in test [6]. In addition, the NADPH fluorescence slope in test [5] is -6.5e-05 (inactive).
As to `Cc1ccc(Oc2ccc(-c3nc(N)nc(N)n3)cc2)cc1`, in test [1], the cell count stood at 366. Besides, the inhibition is -6% (inactive) in test [1], -62.6% (inactive) in test [3], 7.07% (inactive) in test [7] and 11.6% (inactive) in test [8]. Further, the inhibition of aggregation in test [2] is 9% (inactive). Besides, the nuclei count in test [2] was found to be 105%; in test [3], 125%. In addition, the fluorescence slope in test [4] was -0.547 (inactive); in test [6], 0.00425 (inactive). Further, the NADPH fluorescence slope in test [5] was -2.9e-05 (inactive).
In the case of `CN(C)c1ccc(CNC2CC(C)(C)NC(C)(C)C2)cc1`, the cell count in test [1] came to 334. Besides, the inhibition was 2.4% (inactive) in test [1], 20.8% (inactive) in test [3], -0.582% (inactive) in test [7] and 16.7% (inactive) in test [8]. Further, the inhibition of aggregation in test [2] is -12.5% (inactive). For the same compound, the nuclei count in test [2] was 106%; in test [3], 91.1%. Moreover, the values for the fluorescence slope in test [4] and in test [6] were -0.584 (inactive) and 0.00412 (inactive), respectively. For the same compound, in test [5], the NADPH fluorescence slope is -4.8e-05 (inactive).
On to `CCc1cc2c(NCCC(=O)O)ncnc2s1`, for which, in test [1], the cell count is 507. In addition, the inhibition was 15.8% (inactive) in test [1], 13.4% (inactive) in test [3], 12.3% (inactive) in test [7] and 17.4% (inactive) in test [8]. In addition, the inhibition of aggregation in test [2] was 4.4% (inactive). Moreover, the nuclei count came to 103% in test [2] and 110% in test [3]. The fluorescence slope was -0.562 (inactive) in test [4] and 0.00669 (inactive) in test [6]. Moreover, the NADPH fluorescence slope in test [5] was 1.3e-05 (inactive).
For `O=C(CCn1nc(-c2ccc(Cl)cc2)ccc1=O)N1CCN(c2ccccn2)CC1`, the cell count in test [1] came to 244. The inhibition in test [1] is -0.9% (inactive); in test [3] it was 36.1% (inactive); in test [7] it was 7.53% (inactive); in test [8] it was 10.9% (inactive). In addition, the inhibition of aggregation in test [2] is 26.9% (inactive). For the same compound, the nuclei count in test [2] worked out at 100%; in test [3], 98.7%. The fluorescence slope is -0.582 (inactive) in test [4] and 0.00547 (inactive) in test [6]. Moreover, the NADPH fluorescence slope in test [5] is -8.6e-06 (inactive).
As to `CCOC(=O)C1CCCN(c2nc3ccccc3nc2C(C#N)C(=O)NCc2ccccc2)C1` (centres undefined), in test [1], the cell count came out at 703. Besides, the inhibition is 9.6% (inactive) in test [1], -40% (inactive) in test [3], 7.48% (inactive) in test [7] and 12.6% (inactive) in test [8]. Further, in test [2], the inhibition of aggregation was -4.3% (inactive). The nuclei count in test [2] worked out at 103%; in test [3], 126%. Moreover, the fluorescence slope in test [4] was -0.459 (inactive); in test [6] it was 0.00538 (inactive). In test [5], the NADPH fluorescence slope was -2.8e-05 (inactive).
Consider `CCS(=O)(=O)c1nc2ccccc2n1CC(=O)N1CCOCC1`, for which the cell count in test [1] turned out to be 581. For the same compound, the inhibition is -4.1% (inactive) in test [1], -85.4% (inactive) in test [3], 16.1% (inactive) in test [7] and 10.7% (inactive) in test [8]. Besides, the inhibition of aggregation in test [2] was -22.2% (inactive). The nuclei count in test [2] is 95.9%; in test [3], 98.1%. In addition, the results for the fluorescence slope in test [4] and in test [6] were -0.589 (inactive) and 0.00736 (inactive), respectively. Further, the NADPH fluorescence slope in test [5] was -3e-05 (inactive).
Turning to `CCCc1nc2ccccc2c(=O)n1NC(=O)c1c(O)c2cccc3c2n(c1=O)CCC3`, the cell count in test [1] was found to be 554. Besides, the inhibition was -15.1% (inactive) in test [1], -150% (inactive) in test [3], 7.44% (inactive) in test [7] and 6.93% (inactive) in test [8]. For the same compound, the inhibition of aggregation in test [2] was -12.2% (inactive). The nuclei count was found to be 92% in test [2] and 120% in test [3]. Moreover, the results for the fluorescence slope in test [4] and in test [6] were -0.391 (inactive) and 0.00863 (inactive), respectively. The NADPH fluorescence slope in test [5] was -0.000105 (inactive).
In the case of `CC1=C(C#N)C(c2ccc3ncccc3c2)C(C#N)=C(C)N1`, the cell count in test [1] amounted to 641. For the same compound, the inhibition in test [1] is 1.7% (inactive); in test [3], -66.3% (inactive); in test [7], 5.74% (inactive); in test [8], 5.72% (inactive). Also, the inhibition of aggregation in test [2] is -43.5% (inactive). Further, the nuclei count in test [2] amounted to 130%; in test [3] it was 110%. For the same compound, the fluorescence slope in test [4] was -0.44 (inactive); in test [6], 0.0045 (inactive). Moreover, in test [5], the NADPH fluorescence slope was 1.3e-05 (inactive).
For `COc1ccccc1-c1noc(-c2ccco2)n1`, the cell count in test [1] amounted to 691. Besides, the inhibition in test [1] was 7.2% (inactive); in test [3], 6% (inactive); in test [7], -44.2% (inactive); in test [8], -96.7% (inactive). In addition, the inhibition of aggregation in test [2] was 16.8% (inactive). Moreover, the figures for the nuclei count in test [2] and in test [3] were 82.3% and 101%, respectively. For the same compound, the values for the fluorescence slope in test [4] and in test [6] were -0.554 (inactive) and 0.00616 (inactive), respectively. Also, in test [5], the NADPH fluorescence slope is -4.8e-05 (inactive).
In the case of `CC(C)NC(=O)NC(=O)COc1cccc2c1OC(C)(C)C2`, the cell count in test [1] turned out to be 749. Besides, the inhibition in test [1] was -10.1% (inactive); in test [3] it was -16.4% (inactive); in test [7], 17.1% (inactive); in test [8] it was 29.7% (inactive). Further, the inhibition of aggregation in test [2] was -13.5% (inactive). In addition, the nuclei count is 105% in test [2] and 100% in test [3]. Also, the fluorescence slope is -0.556 (inactive) in test [4] and 0.00684 (inactive) in test [6]. For the same compound, the NADPH fluorescence slope in test [5] is -2.9e-05 (inactive).
